Experimental data taken from PubChem BioAssay AID2369 (The Scripps Research Institute Molecular Screening Center, 2010).
Activity calls are given as the source filed them. No rule for the calls is given here.

Biological target: Protein phosphatase methylesterase 1 (Mus musculus) (UniProt Q8BVQ5)
Assay: endogenous mouse PME-1 inhibition by ABPP, late-stage follow-up, orthogonal assay for PME-1 inhibitor project, cell lysate, mouse brain cytosol, FP-rhodamine, in-gel fluorescence (AID 2369)
Conditions: band fluorescence, at 20 µM, active compounds read high
Procedure, shortened: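 System: native PME-1, mouse brain cytosol / Quantity: cytosol, 2 mg/mL / Reagent: FP-rhodamine probe, 75 nM / Compound: 20 µM single dose / Times: compound pre-incubation 30 min at 25 °C, probe labeling 45 min / Measured by: in-gel fluorescence scanning of probe-labeled bands / Evaluation: percent PME-1 inhibition from integrated band optical density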

Chain of Protein phosphatase methylesterase 1 (Mus musculus) (Q8BVQ5 whole entry, looked up): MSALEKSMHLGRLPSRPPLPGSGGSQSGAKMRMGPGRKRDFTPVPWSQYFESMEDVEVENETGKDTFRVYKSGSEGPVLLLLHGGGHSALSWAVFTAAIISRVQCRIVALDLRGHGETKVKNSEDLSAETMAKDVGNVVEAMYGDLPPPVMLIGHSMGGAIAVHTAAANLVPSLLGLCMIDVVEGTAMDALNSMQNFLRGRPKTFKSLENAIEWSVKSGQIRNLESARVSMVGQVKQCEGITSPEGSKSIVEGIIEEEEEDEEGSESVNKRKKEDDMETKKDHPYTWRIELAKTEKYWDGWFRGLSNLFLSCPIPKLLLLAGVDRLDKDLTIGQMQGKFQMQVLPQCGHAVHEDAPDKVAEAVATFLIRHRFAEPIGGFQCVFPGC

| inhibition | SMILES |
| --- | --- |
| 75% | N#C/C(=C\c1cccn1S(=O)(=O)c1cccc(OC(F)(F)F)c1)S(=O)(=O)c1ccc(F)cc1 |
| 0% (inactive) | CS(=O)(=O)/C(C#N)=C\c1ccc(-n2cc(/C=C(/C#N)S(C)(=O)=O)c3ccccc32)cc1 |
| 0% (inactive) | CCSc1ncc(/C=C(/C#N)S(C)(=O)=O)n1C |
| 80% | N#C/C(=C\c1cccn1S(=O)(=O)c1cccc(Cl)c1)S(=O)(=O)c1ccc(F)cc1 |
| 0% (inactive) | COc1ccc2[nH]c(/C=C(\C#N)S(C)(=O)=O)cc2c1 |
| 60% (inactive) | COc1cccc(S(=O)(=O)n2cccc2/C=C(\C#N)S(=O)(=O)c2ccc(F)cc2)c1 |
| 0% (inactive) | CS(=O)(=O)/C(C#N)=C/c1cn(Cc2cnc(Cl)s2)c2ccccc12 |
| 60% (inactive) | N#C/C(=C\c1cccn1S(=O)(=O)c1cccc(C(=O)O)c1)S(=O)(=O)c1ccc(F)cc1 |
| 0% (inactive) | N#C/C(=C\c1cccn1-c1ccc(Cl)cc1)S(=O)(=O)c1ccccc1 |
| 0% (inactive) | Cc1ccc(-n2cccc2/C=C(\C#N)S(C)(=O)=O)c([N+](=O)[O-])c1 |
| 0% (inactive) | Cc1cc(C)n(-c2ccc(-n3cccc3/C=C(/C#N)S(=O)(=O)c3ccccc3)cc2)n1 |
| 0% (inactive) | Cc1ccc(-c2nc3sccn3c2/C=C(\C#N)S(C)(=O)=O)cc1 |
| 0% (inactive) | CS(=O)(=O)/C(C#N)=C\c1cnc(S(=O)(=O)c2ccccc2)s1 |
| 0% (inactive) | CS(=O)(=O)/C(C#N)=C/c1cccn1-c1ccc(C(F)(F)F)cc1 |

Continued, molecule first:

| SMILES | inhibition |
| --- | --- |
| CS(=O)(=O)/C(C#N)=C/c1cccn1-c1ccc(OC(F)(F)F)cc1 | 0% (inactive) |
| Cc1cc(C)c(/C=C(\C#N)S(=O)(=O)c2ccccc2)[nH]1 | 0% (inactive) |
| N#C/C(=C\c1cccn1-c1ccc(OC(F)(F)F)cc1)S(=O)(=O)c1ccccc1 | 0% (inactive) |
| N#C/C(=C\c1cccn1S(=O)(=O)c1cccc(C#N)c1)S(=O)(=O)c1ccc(Br)cc1 | 70% |
| N#C/C(=C\c1cccn1S(=O)(=O)c1cccc([N+](=O)[O-])c1)S(=O)(=O)c1ccc(F)cc1 | 90% |
| Cc1cc(C)n(-c2ccc(-n3cccc3/C=C(\C#N)S(C)(=O)=O)cc2)n1 | 0% (inactive) |
| N#C/C(=C\c1cccn1-c1cc(Cl)cc(Cl)c1)S(=O)(=O)c1ccccc1 | 0% (inactive) |
| N#C/C(=C\c1cccn1S(=O)(=O)c1cccc(C#N)c1)S(=O)(=O)c1ccc(Cl)cc1 | 85% |
| COC(=O)c1[nH]c2ccccc2c1/C=C(\C#N)S(C)(=O)=O | 0% (inactive) |
